Series [1] in a line: Cytotoxicity against African green monkey Vero C1008 cells after 72 hrs by MTT assay. As to conditions: chlorocebus sabaeus. It is filed as cell-based. An outline of the steps:
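Vero C1008 cells were tested in microtitre plates with an MTT viability read-out, and CC50 values were determined.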

Series [2] can be described thus: Selectivity index, ratio of CC50 for African green monkey Vero C1008 cells to MIC for Mycobacterium tuberculosis H37Rv. It counts as functional. An outline of the steps: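 Selectivity index is CC50 from the MTT assay on Vero C1008 cells over MIC against Mtb H37Rv from the twofold-dilution REMA plate method, where MIC was read visually by the blue-to-pink resazurin change.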

Series [3] has as its system Mycobacterium tuberculosis. The series is described as follows: Antitubercular activity against Mycobacterium tuberculosis H37Rv assessed as parasite growth inhibition after 7 days by resazurin microtitre assay. It is filed as functional. As to conditions: 168 h. An outline of the steps: (§1)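 Mtb H37Rv was tested by resazurin microtitre assay (REMA) with twofold serial dilutions of compound. MIC was read visually as the lowest concentration preventing the dye's blue-to-pink colour change, since pink indicates growth.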
For orientation: Alamar Blue is a resazurin reagent that responds to reducing activity.

The test system of series [4] is Mycobacterium tuberculosis. As to the kind of experiment: Antitubercular activity against Mycobacterium tuberculosis H37Rv assessed as parasite growth inhibition. It is filed as functional. An outline of the steps:
as §1

≈ marks a conversion by molar mass, not a printed value.

For orientation: CC50 means the concentration that lowers cell viability or growth by half. Usually MIC stands for the smallest concentration in the dilution series that meets the test's criterion for growth inhibition.

Regarding `COc1nc2ccccc2cc1CN(Cc1ccc(Cl)cc1)CC(O)CN1CCCC1` (centres undefined), it took 898 µM to reach half-maximal cytotoxicity in series [1] (CC50 at 72 h). Besides, the “Selectivity Index” value in series [2] was 160.57. Further, the MIC in series [3] was determined as 5.59 µM (≈ 2.46 µg/mL).
`CCN(CC)CC(O)CN(Cc1ccccc1)Cc1cc2ccccc2nc1OC` (centres undefined) gave a CC50 at 72 h in series [1] of 613 µM. Further, in series [2], the “Selectivity Index” value amounted to 15.1. Also, the MIC in series [3] was 40.6 µM (≈ 16.6 µg/mL).
The compound `COc1nc2ccccc2cc1CN(Cc1ccc(C)cc1)CC(O)CN1CCOCC1` (centres undefined) came in with a CC50 at 72 h in series [1] of 884 µM. Further, the “Selectivity Index” value in series [2] is recorded as 40.4. Also, the MIC in series [3] is 21.9 µM (≈ 9.53 µg/mL).
For `COc1ccc(CN(Cc2cc3ccccc3nc2OC)CC(O)CN2CCCC2)cc1` (centres undefined) the same measures were 664 µM, 35.59 and 18.6 µM (≈ 8.12 µg/mL).
For `COc1nc2ccccc2cc1CN(Cc1ccc(Cl)cc1)CC(O)CN1CCOCC1` (centres undefined) the same measures were 1060 µM, 52.44 and 20.2 µM (≈ 9.21 µg/mL).
On to `COc1nc2ccccc2cc1CN(Cc1ccccc1)CC(O)CN1CCCC1` (centres undefined), for which the CC50 at 72 h in series [1] was found to be 792 µM. Further, in series [2], the “Selectivity Index” value turned out to be 152.86. In series [3], the minimal inhibitory concentration (MIC) worked out at 5.18 µM (≈ 2.1 µg/mL).
The matching figures for `CCN(CC)CC(O)CN(Cc1ccc(Cl)cc1)Cc1cc2ccccc2nc1OC` (centres undefined): 808 µM, 80.41 and 10.1 µM (≈ 4.44 µg/mL).
The matching figures for `COc1ccc(CN(Cc2cc3ccccc3nc2OC)CC(O)CN2CCOCC2)cc1` (centres undefined): 928 µM, 5.86 and 158 µM (≈ 71.5 µg/mL).
For `COc1nc2ccccc2cc1CN(Cc1ccccc1)CC(O)CN1CCOCC1` (centres undefined) the same measures were 553 µM, 5.69 and 97.1 µM (≈ 40.9 µg/mL).
As to `COc1nc2ccc(Br)cc2cc1[C@@H](c1ccccc1)[C@@](O)(CCN(C)C)c1cccc2ccccc12` [BEDAQUILINE], the minimum inhibitory concentration (MIC) in series [4] worked out at 0.108 µM (≈ 0.06 µg/mL).
In series [1], `CCN(CC)CC(O)CN(Cc1ccc(OC)cc1)Cc1cc2ccccc2nc1OC` (centres undefined) gave a CC50 at 72 h of 727 µM. Also, the “Selectivity Index” value in series [2] came to 9.19. For the same compound, the MIC in series [3] came out at 79.1 µM (≈ 34.6 µg/mL).
The compound `CCN(CC)CC(O)CN(Cc1ccc(C)cc1)Cc1cc2ccccc2nc1OC` (centres undefined) gave a CC50 at 72 h in series [1] of 1010 µM. Also, the “Selectivity Index” value in series [2] amounted to 52.21. Moreover, the MIC in series [3] was 19.3 µM (≈ 8.14 µg/mL).
The matching figures for `COc1nc2ccccc2cc1CN(Cc1ccc(C)cc1)CC(O)CN1CCCC1` (centres undefined): 1110 µM, 115.02 and 9.68 µM (≈ 4.06 µg/mL).
With `NNC(=O)c1ccncc1` [ISONIAZID], the “Selectivity Index” value in series [2] turned out to be 96. Also, the MIC in series [3] came to 15.3 µM (≈ 2.1 µg/mL).

Source of the values: ChEMBL document CHEMBL2440057, “Rational drug design based synthesis of novel arylquinolines as anti-tuberculosis agents” (Bioorg Med Chem Lett, 2013).
